Structures are written as SMILES. Bounds are passed on as bounds.

This passage reports ED50, RM and Activity results from ChEMBL document CHEMBL1124609, “Synthesis and anticonvulsant properties of 2,3,3a,4-tetrahydro-1H-pyrrolo[1,2-a]benzimidazol-1-ones” (J Med Chem, 1989).

For data set [1], the species on record is Rattus norvegicus. Briefly: Anticonvulsant activity against maximal electroshock seizures(MES) in rats. It is filed as functional. An outline of the steps:
(§1)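 Adult male Wistar rats (200-250 g), groups of 10, dosed ip in 80% DMSO/20% distilled water. 60 min later a 50-mA, 60-Hz alternating current was given through ear electrodes for 0.2 s. Protection was absence of tonic hind limb extension. ED50 (±95% confidence limits) by Litchfield and Wilcoxon.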

For data set [2], the species on record is Mus musculus. The experiment in a line: Anticonvulsant activity against audiogenic seizures in DBA/2 mice. The format is functional. The method, boiled down: (§2)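 DBA/2 mice of either sex (6-12 g, 21-25 days old), dosed ip in 80% DMSO/20% distilled water. 45 min later exposed to a mixed-frequency 109-dB sound for up to 60 s. Latency to and incidence of wild running, clonus, tonus and respiratory arrest were scored. ED50 (±95% confidence limits) by Litchfield and Wilcoxon.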

Data set [3] is described as follows: Relative lipophilicity. The format is physicochemical. The following applies: reversed-phase TLC, acetone/water 2:1. An outline of the steps:
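Reversed-phase TLC on silanized silica gel plates dried 1 h at 105 °C, with acetone/water 2:1 v/v as mobile phase. Compounds were applied from chloroform solution (3 mg/mL). Rf is the mean of five runs with different plate positions, and RM = log[(1/Rf) - 1].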

For data set [4], the species on record is Rattus norvegicus. The experiment in a line: Compound was tested for its activity against tonic hind limb extension in MES test in rats; Completely antagonized. The format is functional, Hindlimb. The method, boiled down: as §1
The species entered for data set [5] is Mus musculus. The experiment in a line: Compound was tested for its activity against clonic seizures phase in […] mice; Completely protected. The format is functional. The method, boiled down: as §2

For `O=C1CCC2(c3ccc(Cl)cc3)Nc3cc(Cl)ccc3N12` (centres undefined), the ED50 – broadly, the midpoint of the dose-response relation – in the data set filed under Rattus norvegicus [1] was 281 µmol/kg; in the data set filed under Mus musculus [2], 143 µmol/kg. The RM in data set [3] was 0.068.
As to `O=C1NC(=O)C(c2ccccc2)(c2ccccc2)N1` [PHENYTOIN], the values for the ED50 in the data set filed under Rattus norvegicus [1] and in the data set listed under Mus musculus [2] were 55.5 µmol/kg and 19.8 µmol/kg, respectively.
Consider `O=C1CCC2(c3ccc(F)cc3)Nc3ccc(Cl)cc3N12` (centres undefined), for which the ED50 in the data set listed under Rattus norvegicus [1] was found to be 198 µmol/kg; in the data set filed under Mus musculus [2], 178 µmol/kg. The RM in data set [3] turned out to be 0.028.
For `O=C1CCC2(c3ccccc3)Nc3cc(Cl)ccc3N12` (centres undefined), in that order: 126 µmol/kg, 95.9 µmol/kg and -0.007.
In the case of `CC12CCC(=O)N1c1ccccc1N2` (centres undefined), the ED50 in the data set listed under Rattus norvegicus [1] worked out at 35.5 µmol/kg; in the data set filed under Mus musculus [2], 26.3 µmol/kg. In addition, the results for the Activity in the data set filed under Rattus norvegicus [4] and in the data set listed under Mus musculus [5] were 200 µM/kg and 100 µM/kg, respectively. This compound also had an RM in data set [3] of -0.341.
Turning to `CCCC(CCC)C(=O)O` [VALPROIC ACID], the 50% effective dose (ED50) in the data set filed under Rattus norvegicus [1] stood at 1890 µmol/kg; in the data set listed under Mus musculus [2], 1230 µmol/kg.
As to `O=C1CCC2(c3ccc(Cl)cc3)Nc3ccccc3N12` (centres undefined), the ED50 is 234 µmol/kg in the data set listed under Rattus norvegicus [1] and 166 µmol/kg in the data set listed under Mus musculus [2]. Further, the RM in data set [3] was -0.033.
For `O=C1CCC2(c3ccccc3)Nc3ccc(Cl)cc3N12` (centres undefined), the ED50 amounted to 271 µmol/kg in the data set filed under Rattus norvegicus [1] and 179 µmol/kg in the data set listed under Mus musculus [2]. The compound further returned an RM in data set [3] of -0.005.
As to `O=C1CCC2(c3ccccc3)Nc3ccccc3N12` (centres undefined), the values for the ED50 in the data set filed under Rattus norvegicus [1] and in the data set filed under Mus musculus [2] were 200 µmol/kg and 161 µmol/kg, respectively. In addition, in data set [3], the RM is recorded as -0.131.
For `CC12CCC(=O)N1c1ccc([N+](=O)[O-])cc1N2` (centres undefined), the ED50 in the data set filed under Rattus norvegicus [1] and in the data set filed under Mus musculus [2] was above 600 µmol/kg in each case. In data set [3], this compound displayed an RM of -0.187.
Turning to `Cc1ccc2c(c1)NC1(C)CCC(=O)N21` (centres undefined), the ED50 in the data set filed under Rattus norvegicus [1] was 141 µmol/kg; in the data set filed under Mus musculus [2], 97.7 µmol/kg. For the same compound, in data set [3], the RM is reported as -0.284.
The corresponding values for `CC12CCC(=O)N1c1cc(Cl)ccc1N2` (centres undefined) are 234 µmol/kg, 148 µmol/kg and -0.162.
Consider `CC12CCC(=O)N1c1cc([N+](=O)[O-])ccc1N2` (centres undefined), for which the ED50 in the data set listed under Rattus norvegicus [1] and in the data set filed under Mus musculus [2] was above 600 µmol/kg throughout. Also, the RM in data set [3] was -0.237.
For the compound `CC12CCC(=O)N1c1ccc(Cl)cc1N2` (centres undefined), the ED50 in the data set listed under Rattus norvegicus [1] came to 88.2 µmol/kg; in the data set filed under Mus musculus [2] it was 79.4 µmol/kg. Also, in data set [3], the RM is -0.167.
Turning to `O=C1CCC2(c3ccc(F)cc3)Nc3cc(Cl)ccc3N12` (centres undefined), the figures for the ED50 in the data set listed under Rattus norvegicus [1] and in the data set listed under Mus musculus [2] were 105 µmol/kg and 87.3 µmol/kg, respectively. The compound also yielded an RM in data set [3] of 0.019.
For `O=C1CCC2(c3ccc(F)cc3)Nc3ccccc3N12` (centres undefined), in that order: 575 µmol/kg, 356 µmol/kg and -0.084.
For `Cc1ccc2c(c1)N1C(=O)CCC1(C)N2` (centres undefined), in that order: 197 µmol/kg, 122 µmol/kg and -0.279.
In the case of `O=C1CCC2(c3ccc(Cl)cc3)Nc3ccc(Cl)cc3N12` (centres undefined), the ED50 stood at 501 µmol/kg in the data set listed under Rattus norvegicus [1] and 347 µmol/kg in the data set listed under Mus musculus [2]. Besides, the RM in data set [3] is recorded as 0.073.
